Measurements: ChEMBL document CHEMBL1250442, “Inhibiting gene expression at transcription start sites in chromosomal DNA with antigene RNAs” (Nat Chem Biol, 2005)
Activity calls are given as the source filed them. No cut-off for these calls is given here.

Legend:
[1] = test system: T47D; experiment: Inhibition of PR-A gene expression in human T47D cells at 25 nM by syber green assay in presence of 10 nM estradiol; assay type: functional, cell-based
[2] = test system: T47D; experiment: Inhibition of PR-A mRNA gene expression in human T47D cells at 100 nM by syber green assay; assay type: functional
How it was run: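 T47D cells plated at 80,000/well without antibiotics two days before Oligofectamine transfection with agRNA duplex (25 or 100 nM final); medium changed at 24 h, harvest day 5 unless stated otherwise. TRIzol total RNA; PR mRNA by real-time PCR with SYBR Green: 50 °C 2 min, 95 °C 10 min, 40 cycles 95 °C 15 s/60 °C 1 min.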

[3] = test system: T47D; experiment: Inhibition of PR-B mRNA gene expression in human T47D cells at 100 nM by syber green assay; assay type: functional
How it was run: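 T47D cells in RPMI-1640 with 10% FBS, NEAA, insulin, 37 °C, 5% CO2. Plated two days before transfection without antibiotics. Oligofectamine-mediated duplex RNA transfection at 100 nM final, medium changed at 24 h, harvest five days post-transfection. Total RNA extracted with TRIzol. hPR mRNA quantified by SYBR Green qPCR: 50 °C 2 min, 95 °C 10 min, then 40 cycles of 95 °C 15 s / 60 °C 1 min.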

[4] = test system: T47D; experiment: Inhibition of cyclooxygenase-2 expression in human T47D cells at 25 nM by syber green assay; assay type: functional, cell-based
[5] = test system: T47D; experiment: Inhibition of PR-B gene expression in human T47D cells at 25 nM by syber green assay in presence of 10 nM estradiol; assay type: functional, cell-based
[6] = test system: T47D; experiment: Inhibition of major vault protein expression in human T47D cells at 100 nM by syber green assay; assay type: functional, cell-based
[7] = test system: T47D; experiment: Inhibition of androgen receptor expression in human T47D cells after 12 days at 100 nM by syber green assay; assay type: functional, cell-based
How it was run: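 AR expression in T47D cells, grown in RPMI-1640 with 10% FBS, NEAA and insulin. Plated antibiotic-free two days before Oligofectamine transfection with 100 nM duplex RNA; medium replaced after 24 h. TRIzol total RNA. SYBR Green real-time PCR: 50 °C 2 min, 95 °C 10 min, 40 cycles of 95 °C 15 s and 60 °C 1 min.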

`Cc1cn(CC(=O)N(CCNC(=O)CN(CCNC(=O)CN(CCNC(=O)CN(CCNC(=O)CN(CCNC(=O)CN(CCNC(=O)CN(CCNC(=O)CN(CCNC(=O)CN(CCNC(=O)CN(CCNC(=O)CN(CCNC(=O)CN(CCNC(=O)CN(CCNC(=O)CN(CCNC(=O)CN(CCNC(=O)CN(CCNC(=O)CN(CCNC(=O)CN(CCNC(=O)CN(CCNC(=O)CN(CCNC(=O)CN)C(=O)Cn2ccc(=O)[nH]c2=O)C(=O)Cn2ccc(N)nc2=O)C(=O)Cn2cnc3c(=O)[nH]c(N)nc32)C(=O)Cn2cnc3c(=O)[nH]c(N)nc32)C(=O)Cn2ccc(=O)[nH]c2=O)C(=O)Cn2ccc(=O)[nH]c2=O)C(=O)Cn2cnc3c(N)ncnc32)C(=O)Cn2cnc3c(=O)[nH]c(N)nc32)C(=O)Cn2ccc(N)nc2=O)C(=O)Cn2cnc3c(=O)[nH]c(N)nc32)C(=O)Cn2cnc3c(N)ncnc32)C(=O)Cn2ccc(N)nc2=O)C(=O)Cn2ccc(N)nc2=O)C(=O)Cn2cnc3c(N)ncnc32)C(=O)Cn2cnc3c(N)ncnc32)C(=O)Cn2ccc(=O)[nH]c2=O)C(=O)Cn2ccc(=O)[nH]c2=O)C(=O)Cn2cnc3c(N)ncnc32)C(=O)Cn2ccc(=O)[nH]c2=O)CC(=O)NCCN(CC(=O)NCC(=O)O)C(=O)Cn2cc(C)c(=O)[nH]c2=O)c(=O)[nH]c1=O` was tested, and the inhibition [1] was “Active”, the inhibition at 0.1 µM [2] was 71% and the inhibition at 0.1 µM [3] was 71%. The inhibition [4] was “Active”.
For `Cc1cn(CC(=O)N(CCNC(=O)CN(CCNC(=O)CN(CCNC(=O)CN(CCNC(=O)CN(CCNC(=O)CN(CCNC(=O)CN(CCNC(=O)CN(CCNC(=O)CN(CCNC(=O)CN(CCNC(=O)CN(CCNC(=O)CN(CCNC(=O)CN(CCNC(=O)CN(CCNC(=O)CN(CCNC(=O)CN(CCNC(=O)CN(CCNC(=O)CN(CCNC(=O)CN(CCNC(=O)CN(CCNC(=O)CN)C(=O)Cn2ccc(=O)[nH]c2=O)C(=O)Cn2ccc(=O)[nH]c2=O)C(=O)Cn2cnc3c(N)ncnc32)C(=O)Cn2cnc3c(=O)[nH]c(N)nc32)C(=O)Cn2ccc(N)nc2=O)C(=O)Cn2cnc3c(=O)[nH]c(N)nc32)C(=O)Cn2cnc3c(N)ncnc32)C(=O)Cn2ccc(N)nc2=O)C(=O)Cn2ccc(N)nc2=O)C(=O)Cn2cnc3c(N)ncnc32)C(=O)Cn2cnc3c(N)ncnc32)C(=O)Cn2ccc(=O)[nH]c2=O)C(=O)Cn2ccc(=O)[nH]c2=O)C(=O)Cn2cnc3c(=O)[nH]c(N)nc32)C(=O)Cn2ccc(=O)[nH]c2=O)C(=O)Cn2ccc(N)nc2=O)C(=O)Cn2cnc3c(N)ncnc32)C(=O)Cn2ccc(=O)[nH]c2=O)C(=O)Cn2cnc3c(N)ncnc32)CC(=O)NCCN(CC(=O)NCC(=O)O)C(=O)Cn2cc(C)c(=O)[nH]c2=O)c(=O)[nH]c1=O`, the inhibition [1] was “Active”, the inhibition at 0.1 µM [2] was 81% and the inhibition at 0.1 µM [3] was 81%. For the same molecule, the inhibition [4] was “Active”.
For `Cc1cn(CC(=O)N(CCNC(=O)CN(CCNC(=O)CN(CCNC(=O)CN(CCNC(=O)CN(CCNC(=O)CN(CCNC(=O)CN(CCNC(=O)CN(CCNC(=O)CN(CCNC(=O)CN(CCNC(=O)CN(CCNC(=O)CN(CCNC(=O)CN(CCNC(=O)CN(CCNC(=O)CN(CCNC(=O)CN(CCNC(=O)CN(CCNC(=O)CN(CCNC(=O)CN(CCNC(=O)CN(CCNC(=O)CN)C(=O)Cn2cnc3c(=O)[nH]c(N)nc32)C(=O)Cn2cnc3c(=O)[nH]c(N)nc32)C(=O)Cn2cnc3c(=O)[nH]c(N)nc32)C(=O)Cn2ccc(=O)[nH]c2=O)C(=O)Cn2cnc3c(=O)[nH]c(N)nc32)C(=O)Cn2cnc3c(N)ncnc32)C(=O)Cn2cnc3c(=O)[nH]c(N)nc32)C(=O)Cn2cnc3c(N)ncnc32)C(=O)Cn2cnc3c(=O)[nH]c(N)nc32)C(=O)Cn2ccc(=O)[nH]c2=O)C(=O)Cn2ccc(=O)[nH]c2=O)C(=O)Cn2ccc(N)nc2=O)C(=O)Cn2ccc(N)nc2=O)C(=O)Cn2ccc(N)nc2=O)C(=O)Cn2ccc(N)nc2=O)C(=O)Cn2cnc3c(N)ncnc32)C(=O)Cn2ccc(=O)[nH]c2=O)C(=O)Cn2ccc(N)nc2=O)C(=O)Cn2ccc(=O)[nH]c2=O)CC(=O)NCCN(CC(=O)NCC(=O)O)C(=O)Cn2cc(C)c(=O)[nH]c2=O)c(=O)[nH]c1=O`, the inhibition [1] was “Active”, the inhibition [5] was “Active” and the inhibition at 0.1 µM [2] was 91%. For the same molecule, the inhibition at 0.1 µM [3] was 91% and the inhibition [6] was “Active”.
For `Cc1cn(CC(=O)N(CCNC(=O)CN(CCNC(=O)CN(CCNC(=O)CN(CCNC(=O)CN(CCNC(=O)CN(CCNC(=O)CN(CCNC(=O)CN(CCNC(=O)CN(CCNC(=O)CN(CCNC(=O)CN(CCNC(=O)CN(CCNC(=O)CN(CCNC(=O)CN(CCNC(=O)CN(CCNC(=O)CN(CCNC(=O)CN(CCNC(=O)CN(CCNC(=O)CN(CCNC(=O)CN(CCNC(=O)CN)C(=O)Cn2cnc3c(=O)[nH]c(N)nc32)C(=O)Cn2cnc3c(=O)[nH]c(N)nc32)C(=O)Cn2cnc3c(=O)[nH]c(N)nc32)C(=O)Cn2cnc3c(=O)[nH]c(N)nc32)C(=O)Cn2ccc(N)nc2=O)C(=O)Cn2cnc3c(=O)[nH]c(N)nc32)C(=O)Cn2ccc(N)nc2=O)C(=O)Cn2ccc(=O)[nH]c2=O)C(=O)Cn2cnc3c(=O)[nH]c(N)nc32)C(=O)Cn2cnc3c(=O)[nH]c(N)nc32)C(=O)Cn2cnc3c(=O)[nH]c(N)nc32)C(=O)Cn2cnc3c(N)ncnc32)C(=O)Cn2cnc3c(=O)[nH]c(N)nc32)C(=O)Cn2cnc3c(=O)[nH]c(N)nc32)C(=O)Cn2ccc(=O)[nH]c2=O)C(=O)Cn2cnc3c(=O)[nH]c(N)nc32)C(=O)Cn2cnc3c(=O)[nH]c(N)nc32)C(=O)Cn2cnc3c(N)ncnc32)C(=O)Cn2cnc3c(=O)[nH]c(N)nc32)CC(=O)NCCN(CC(=O)NCC(=O)O)C(=O)Cn2cc(C)c(=O)[nH]c2=O)c(=O)[nH]c1=O`, the inhibition [1] was “Active”, the inhibition [5] was “Active” and the inhibition at 0.1 µM [2] was 39%. For the same molecule, the inhibition at 0.1 µM [3] was 39% and the inhibition [7] was “Active”.
With `Cc1cn(CC(=O)N(CCNC(=O)CN(CCNC(=O)CN(CCNC(=O)CN(CCNC(=O)CN(CCNC(=O)CN(CCNC(=O)CN(CCNC(=O)CN(CCNC(=O)CN(CCNC(=O)CN(CCNC(=O)CN(CCNC(=O)CN(CCNC(=O)CN(CCNC(=O)CN(CCNC(=O)CN(CCNC(=O)CN(CCNC(=O)CN(CCNC(=O)CN(CCNC(=O)CN(CCNC(=O)CN(CCNC(=O)CN)C(=O)Cn2cnc3c(=O)[nH]c(N)nc32)C(=O)Cn2ccc(N)nc2=O)C(=O)Cn2ccc(=O)[nH]c2=O)C(=O)Cn2ccc(N)nc2=O)C(=O)Cn2ccc(=O)[nH]c2=O)C(=O)Cn2ccc(N)nc2=O)C(=O)Cn2ccc(N)nc2=O)C(=O)Cn2cnc3c(N)ncnc32)C(=O)Cn2ccc(N)nc2=O)C(=O)Cn2ccc(N)nc2=O)C(=O)Cn2ccc(=O)[nH]c2=O)C(=O)Cn2ccc(N)nc2=O)C(=O)Cn2ccc(N)nc2=O)C(=O)Cn2ccc(N)nc2=O)C(=O)Cn2cnc3c(N)ncnc32)C(=O)Cn2cnc3c(=O)[nH]c(N)nc32)C(=O)Cn2ccc(N)nc2=O)C(=O)Cn2cnc3c(=O)[nH]c(N)nc32)C(=O)Cn2ccc(N)nc2=O)CC(=O)NCCN(CC(=O)NCC(=O)O)C(=O)Cn2cc(C)c(=O)[nH]c2=O)c(=O)[nH]c1=O` the inhibition [1] was “Active”, the inhibition [5] was “Active” and the inhibition at 0.1 µM [2] was 92%. The inhibition at 0.1 µM [3] was 92% and the inhibition [7] was “Active”.
`Cc1cn(CC(=O)N(CCNC(=O)CN(CCNC(=O)CN(CCNC(=O)CN(CCNC(=O)CN(CCNC(=O)CN(CCNC(=O)CN(CCNC(=O)CN(CCNC(=O)CN(CCNC(=O)CN(CCNC(=O)CN(CCNC(=O)CN(CCNC(=O)CN(CCNC(=O)CN(CCNC(=O)CN(CCNC(=O)CN(CCNC(=O)CN(CCNC(=O)CN(CCNC(=O)CN(CCNC(=O)CN(CCNC(=O)CN)C(=O)Cn2ccc(=O)[nH]c2=O)C(=O)Cn2ccc(N)nc2=O)C(=O)Cn2ccc(=O)[nH]c2=O)C(=O)Cn2ccc(N)nc2=O)C(=O)Cn2ccc(N)nc2=O)C(=O)Cn2cnc3c(N)ncnc32)C(=O)Cn2ccc(N)nc2=O)C(=O)Cn2ccc(N)nc2=O)C(=O)Cn2ccc(=O)[nH]c2=O)C(=O)Cn2ccc(N)nc2=O)C(=O)Cn2ccc(N)nc2=O)C(=O)Cn2ccc(N)nc2=O)C(=O)Cn2cnc3c(N)ncnc32)C(=O)Cn2cnc3c(=O)[nH]c(N)nc32)C(=O)Cn2ccc(N)nc2=O)C(=O)Cn2cnc3c(=O)[nH]c(N)nc32)C(=O)Cn2ccc(N)nc2=O)C(=O)Cn2ccc(N)nc2=O)C(=O)Cn2ccc(N)nc2=O)CC(=O)NCCN(CC(=O)NCC(=O)O)C(=O)Cn2cc(C)c(=O)[nH]c2=O)c(=O)[nH]c1=O` was tested, and the inhibition [1] was “Active”, the inhibition [5] was “Active” and the inhibition at 0.1 µM [2] was under 20%. For the same molecule, the inhibition at 0.1 µM [3] was under 20% and the inhibition [7] was “Active”.
`Cc1cn(CC(=O)N(CCNC(=O)CN(CCNC(=O)CN(CCNC(=O)CN(CCNC(=O)CN(CCNC(=O)CN(CCNC(=O)CN(CCNC(=O)CN(CCNC(=O)CN(CCNC(=O)CN(CCNC(=O)CN(CCNC(=O)CN(CCNC(=O)CN(CCNC(=O)CN(CCNC(=O)CN(CCNC(=O)CN(CCNC(=O)CN(CCNC(=O)CN(CCNC(=O)CN(CCNC(=O)CN(CCNC(=O)CN)C(=O)Cn2ccc(=O)[nH]c2=O)C(=O)Cn2ccc(N)nc2=O)C(=O)Cn2ccc(N)nc2=O)C(=O)Cn2cnc3c(N)ncnc32)C(=O)Cn2ccc(N)nc2=O)C(=O)Cn2ccc(N)nc2=O)C(=O)Cn2ccc(=O)[nH]c2=O)C(=O)Cn2ccc(N)nc2=O)C(=O)Cn2ccc(N)nc2=O)C(=O)Cn2ccc(N)nc2=O)C(=O)Cn2cnc3c(N)ncnc32)C(=O)Cn2cnc3c(=O)[nH]c(N)nc32)C(=O)Cn2ccc(N)nc2=O)C(=O)Cn2cnc3c(=O)[nH]c(N)nc32)C(=O)Cn2ccc(N)nc2=O)C(=O)Cn2ccc(N)nc2=O)C(=O)Cn2ccc(N)nc2=O)C(=O)Cn2ccc(N)nc2=O)C(=O)Cn2ccc(N)nc2=O)CC(=O)NCCN(CC(=O)NCC(=O)O)C(=O)Cn2cc(C)c(=O)[nH]c2=O)c(=O)[nH]c1=O` was tested, and the inhibition [1] was “Active”, the inhibition [5] was “Active” and the inhibition at 0.1 µM [2] was 34%. The inhibition at 0.1 µM [3] was 34% and the inhibition [7] was “Active”.
